Experimental findings from ChEMBL document CHEMBL2384965, “ABSOLUTE CONFIGURATION AND BIOLOGICAL PROPERTIES OF ENANTIOMERS OF CFTR INHIBITOR BPO-27” (ACS Med Chem Lett, 2013) are described below.

Active and inactive are the calls of the source. The rule behind the calls is not given here. Bounds are passed on as bounds.

The half-life is the time in which the quantity being followed falls by half. Read a high half-life as slow decline. The term IC50 denotes the concentration that gives 50% inhibition.

Series [1] in a line: Drug metabolism in rat liver microsomes at 5 uM measured over 4 hrs by LC/MS analysis in presence of NADPH. The following applies: read-out: Drug metabolism. In kind it is ADME, Microsome.
The target of series [2] is T1, Cystic fibrosis transmembrane conductance regulator (Homo sapiens, UniProt P13569). As to the kind of experiment: Inhibition of wild type human CFTR chloride conductance expressed in forskolin-stimulated rat FRT cells at 100 nM by short-circuit current analysis in presence of transepithelial chloride gradient. The class given is cell-based. The essentials:
(§1)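 FRT epithelial cells expressing human wild-type CFTR, basolateral membrane permeabilized with amphotericin B, transepithelial chloride gradient applied. CFTR chloride conductance activated with 10 μM forskolin; inhibition read as the reduction in short-circuit current.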
Target sequence in this assay (P13569 whole entry, looked up): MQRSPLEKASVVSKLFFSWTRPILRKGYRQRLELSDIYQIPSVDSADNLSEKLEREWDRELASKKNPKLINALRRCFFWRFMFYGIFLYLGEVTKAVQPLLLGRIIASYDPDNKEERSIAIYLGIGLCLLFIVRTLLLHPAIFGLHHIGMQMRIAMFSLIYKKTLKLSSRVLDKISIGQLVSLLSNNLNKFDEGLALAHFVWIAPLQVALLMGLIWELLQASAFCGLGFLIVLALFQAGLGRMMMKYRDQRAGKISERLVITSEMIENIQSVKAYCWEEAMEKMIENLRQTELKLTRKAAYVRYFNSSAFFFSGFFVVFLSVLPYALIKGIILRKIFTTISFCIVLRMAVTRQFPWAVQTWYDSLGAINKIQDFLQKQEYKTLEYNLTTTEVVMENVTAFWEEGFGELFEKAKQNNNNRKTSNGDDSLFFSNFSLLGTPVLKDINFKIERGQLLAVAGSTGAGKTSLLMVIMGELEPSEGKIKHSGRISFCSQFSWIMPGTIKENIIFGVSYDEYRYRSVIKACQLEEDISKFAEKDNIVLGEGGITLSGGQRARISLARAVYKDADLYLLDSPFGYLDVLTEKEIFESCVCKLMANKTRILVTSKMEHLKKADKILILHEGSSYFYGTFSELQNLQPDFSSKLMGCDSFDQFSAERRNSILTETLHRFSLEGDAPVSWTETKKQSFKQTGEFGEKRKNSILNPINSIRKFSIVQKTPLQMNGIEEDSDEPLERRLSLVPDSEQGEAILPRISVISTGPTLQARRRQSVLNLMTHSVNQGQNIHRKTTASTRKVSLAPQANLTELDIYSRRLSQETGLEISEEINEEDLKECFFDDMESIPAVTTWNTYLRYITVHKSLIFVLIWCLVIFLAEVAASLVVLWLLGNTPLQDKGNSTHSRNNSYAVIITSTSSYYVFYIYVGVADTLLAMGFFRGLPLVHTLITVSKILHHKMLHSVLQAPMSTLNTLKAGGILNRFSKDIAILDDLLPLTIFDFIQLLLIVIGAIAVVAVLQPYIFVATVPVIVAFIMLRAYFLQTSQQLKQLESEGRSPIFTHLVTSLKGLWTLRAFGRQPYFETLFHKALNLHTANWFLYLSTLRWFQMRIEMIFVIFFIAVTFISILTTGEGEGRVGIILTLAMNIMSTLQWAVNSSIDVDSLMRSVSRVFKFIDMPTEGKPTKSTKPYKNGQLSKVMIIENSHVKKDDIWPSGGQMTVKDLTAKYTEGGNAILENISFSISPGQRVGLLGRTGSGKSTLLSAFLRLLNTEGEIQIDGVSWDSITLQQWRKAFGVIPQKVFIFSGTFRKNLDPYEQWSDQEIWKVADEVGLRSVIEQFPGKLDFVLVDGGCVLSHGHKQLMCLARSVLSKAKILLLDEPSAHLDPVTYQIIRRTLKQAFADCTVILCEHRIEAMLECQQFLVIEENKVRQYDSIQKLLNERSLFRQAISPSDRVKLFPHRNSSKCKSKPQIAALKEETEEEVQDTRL

A short description of series [3]: Drug uptake in CD1 mouse kidney at 10 mg/kg, ip administered as bolus dose measured at 4 hrs by LC-MS analysis. The class given is ADME, organism-based. Particulars: read-out: Drug uptake. Set-up: dose 10 mg/kg, route intraperitoneal. The essentials: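 Mice received a single bolus intraperitoneal dose of 10 mg/kg in 5% DMSO, 2.5% Tween-80 and 2.5% PEG400 in water. Kidney homogenate was taken at 4 h and the compound measured by LC/MS (3 mice).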

For series [4], the system named is Serum. The series is described as follows: Metabolic stability in mouse serum assessed as formation of (S)-BPO-27 at 5 mg measured at 4 hrs by hydrogen-deuterium exchange assay. In kind it is ADME, cell-free.
The nature of series [5]: Half life in CD1 mouse at 10 mg/kg, ip administered as bolus dose. Set-up: dose 10 mg/kg, route intraperitoneal. In kind it is ADME, organism-based. The following applies: in vivo. The essentials:
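Single bolus i.p. dose of 10 mg/kg in mice, given in 5% DMSO, 2.5% Tween-80 and 2.5% PEG400 in water. Blood sampled at set times; serum compound measured by LC/MS ion chromatograms (m/z 548 [M+H]+) against a calibration of known amounts spiked into blood (linear, sensitivity better than 500 nM). Mean ± S.E., n = 3; t1/2 from the decay of the parent compound.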

The test system of series [6] is Serum. As to the kind of experiment: Metabolic stability in mouse serum at 5 mg after 4 hrs by hydrogen-deuterium exchange assay. The class given is ADME, cell-free.
In series [7] the target is T1, Cystic fibrosis transmembrane conductance regulator. As to the kind of experiment: Inhibition of wild type human CFTR chloride conductance expressed in forskolin-stimulated rat FRT cells by short-circuit current analysis in presence of transepithelial chloride gradient. The class given is cell-based. The essentials: as §1

Consider `Cn1c(=O)c2c(-c3ccccc3)n3c(c2n(C)c1=O)[C@@H](c1ccc(Br)o1)Oc1ccc(C(=O)O)cc1-3`, for which the metabolised at 4 h, 5 µM in series [1] was less than 5%.
For `CC(C)N.Cn1c(=O)c2c(-c3ccccc3)n3c(c2n(C)c1=O)[C@@H](c1ccc(Br)o1)Oc1ccc(C(=O)O)cc1-3` [listing 1 of 2 here], in series [2], the inhibition result was “inactive”.
Consider `Cn1c(=O)c2c(-c3ccccc3)n3c(c2n(C)c1=O)[C@H](c1ccc(Br)o1)Oc1ccc(C(=O)O)cc1-3`, for which the metabolised at 4 h, 5 µM in series [1] is less than 5%. Also, in series [3], the concentration at 4 h is 600 nM. In addition, the Stability entry in the series with Serum [4] is “Stable”. In series [5], this molecule had a half-life of 1.6 h.
As for `CCOC(=O)c1ccc2c(c1)-n1c(-c3ccccc3)c3c(=O)n(C)c(=O)n(C)c3c1[C@@H](c1ccc(Br)o1)O2`, the inhibition result in series [2] is “inactive”.
In the case of `CC(C)N.Cn1c(=O)c2c(-c3ccccc3)n3c(c2n(C)c1=O)[C@@H](c1ccc(Br)o1)Oc1ccc(C(=O)O)cc1-3` [listing 2 of 2 here], in the series with Serum [6], the Stability result is listed as “Stable”.
Consider `CC(C)N.Cn1c(=O)c2c(-c3ccccc3)n3c(c2n(C)c1=O)[C@H](c1ccc(Br)o1)Oc1ccc(C(=O)O)cc1-3` [listing 1 of 2 here], for which, in series [7], the half-maximal inhibitory concentration (IC50) turned out to be 4 nM.
In the case of `CC(C)N.Cn1c(=O)c2c(-c3ccccc3)n3c(c2n(C)c1=O)[C@H](c1ccc(Br)o1)Oc1ccc(C(=O)O)cc1-3` [listing 2 of 2 here], in series [2], the inhibition entry is “Active”. Moreover, the inhibition entry in series [7] was “Dose-dependent effect”.
